# Bioassay records as filed in PubChem BioAssay.
# This is one part of a sample in which hits are shown more often than they occur.
# CHOP inh: blocks CHOP induction under ER stress. CHO-K1 CHOP-promoter luciferase, tunicamycin-induced, 15-18 h. inhibition, % at 10 µM. hit rate 3.8% among 220,000. AID 2732;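 active = compounds that reduced the stress-induced luciferase reporter signal by more than about 70% of percent inhibition, limit read from the data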
# UPR CHOP act: activators of apoptotic arm of unfolded protein response (CHOP). hit rate 0.34% among 330,000. activation, % at 10 µM. AID 449763. CHO-CHOP luciferase reporter, UPR activation, luminescence; percent of tunicamycin response over DMSO baseline;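 active = at 10 µM dose, activation of 40% or more, normalized to positive control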
#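 Dosing – one dose, 10 µM in 0.5% DMSO · System – CHO-CHOP cells, stable luciferase reporter of PERK-eIF2a-CHOP signalling · Input – 500 cells/well · Control set – tunicamycin 10 µg/mL final as positive, DMSO-only wells as negative · Timing – 6 h compound treatment, 37 °C · Measure – % activation vs tunicamycin · Technique – luminescence read with Steady-Glo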
# Lmaj promast: reduces viability of Leishmania major promastigotes; resazurin fluorescence viability; inhibition, % at 10 µM; hit rate 9% among 200,000; in the data active = inhibition above about 50%;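 note: promastigotes grown with compound for 44 hours at 28 °C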
# T cruzi inh: blocks replication of Trypanosoma cruzi; T. cruzi beta-gal in NIH3T3, luminescence, 90 h; AID 1885; inhibition, % (concentration not given with the values); hit rate 1.4% among 300,000;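 active = mean inhibition across valid replicates above about 55%, limit read from the data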;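 note: signal also drops with host cell toxicity which is not excluded here; higher percent means less beta-gal luminescence so fewer parasites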
#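 System: Mouse NIH/3T3 fibroblasts infected with β-gal-expressing T. cruzi Tulahuen C4 | Quantity: NIH/3T3 cells, 5,000 per well | Reagent: 5000 reporter trypomastigotes per well | Dosing: Compound pinned at 50 nL/well, DMSO | Schedule: 3 h host attachment, then at least 90 h co-culture | Detection: GalScreen luminescence, 60 min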
# Dynein cargo inh: blocks dynein driven cargo transport along microtubules. AID 1381. 3617.4 mouse cells, GR-EGFP nuclear translocation imaging; test concentration mostly 20 µM; stimulated with dexamethasone, 1 µM; hits give low values. z-score, hits read low. hit rate 0.47% among 220,000;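 active = plate z-score of nuclear minus cytoplasmic receptor signal below a set negative limit, without overly bright fluorescence or cell loss, cut at about -3.5 in these data, passing the limit was not always enough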;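 note: z-score of nuclear minus cytoplasmic ring GR-EGFP intensity difference per well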
#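 Also added: dexamethasone, 1.0 µM final. Medium: tet-free, stripped-serum medium. Detection: fixed, Hoechst-stained cells imaged at 10x for EGFP. Read-out: nuclear-to-cytoplasmic GR-EGFP distribution per well. Times: induction 48 h, compound 1 h, agonist 30 min.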
# UPR XBP1 act: adaptive UPR (XBP1) activation; CHO-XBP1 luciferase reporter, IRE1-XBP1 UPR activation, luminescence; percent of tunicamycin response, DMSO as zero; activation, % at 20 µM; AID 463104; hit rate 0.33% among 330,000;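 active = versus positive control, 20 µM dose yields 30% or more activation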
#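 Material: IRE1-XBP1 luciferase reporter CHO line / Quantity: one thousand reporter cells per well / Buffer or medium: F12 with 10% serum / Compound: 20 µM single concentration, DMSO 1% / Times: 6 h treatment, 37 °C / Detection: Steady-Glo luciferase glow luminescence, 10 min after reagent addition / Benchmarks: tunicamycin high, DMSO low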
# Numbers stand for hits; – = inactive; ? = inconclusive; · = not tested or not shown.
SMILES,CHOP inh,UPR CHOP act,Lmaj promast,T cruzi inh,Dynein cargo inh,UPR XBP1 act
COc1ccc(Nc2cc(C)c3ccccc3n2)cc1,–,–,82.5,–,–,–
O=C(Nc1ccc(Cl)cc1)C1C2CCC3C(CCC21)C3(Cl)Cl (stereo unspecified),72,·,–,·,–,·
CC1Sc2ccc(C(=O)OCc3ccccc3Cl)cc2NC1=O (stereo unspecified),·,–,·,–,·,–
COC(=O)Sc1nnc(-c2ccc(Br)cc2)o1,90.8,–,–,–,–,–
N=c1c2c(ncn1Cc1ccco1)Oc1c(ccc3ccccc13)C2c1ccccc1 (stereo unspecified),89,–,57,–,–,–
O=C(CSc1ccccn1)Nc1ccc(NC(=O)CSc2ccccn2)cc1,–,–,–,–,–,–
C=CCN1C(c2cccc(C(F)(F)F)c2)=CS/C1=C(/C#N)c1nnc(N2CCOCC2)n1-c1ccccc1,–,–,–,–,–,–
COC(=O)C1=C(O)/C(=C\c2ccc(CNS(=O)(=O)c3ccc(Cl)cc3)o2)N=C1C,–,–,53,–,–,–
CN(C)c1ccc(CNCCC2CCOC(C)(C)C2)cc1 (stereo unspecified),–,–,94,58,–,–
CC1CC(NC(=O)CCn2c(=O)oc3ccccc32)CC(C)(C)C1 (stereo unspecified),–,–,99,·,–,–
CCC(C)c1ccccc1OCCOCCN1CCCC1 (stereo unspecified),–,–,98,–,–,–
COc1ccc2cc(C(c3nnnn3C3CCCC3)N3CCc4ccccc4C3)c(=O)[nH]c2c1 (stereo unspecified),–,–,82.1,–,–,–
COc1ccccc1/C=C/[C@@H]1C[C@H]2CN(Cc3cccc(Cl)c3)C(=O)[C@]23CCCN13,–,–,–,–,–,–
C=CCNC(=S)NCc1cccnc1,–,–,80,–,–,–
CC1CCN(CCCNC(=O)c2n[nH]c(=O)c3ccccc23)CC1,–,–,–,–,–,–
CC1=CC(C)(C)Nc2ccc(OC(=O)CN3C(=O)c4cccc5cccc(c45)C3=O)cc21,–,·,95,–,–,·
CCCCCCC(=O)N(O)C1CC(=O)N(c2ccc(C)cc2)C1=O (stereo unspecified),–,–,–,–,–,–
Cc1ccccc1NC(=O)CN1C(=O)NC2(CCCCCCC2)C1=O,·,–,·,·,·,–
O=C(CSc1ncc(C(F)(F)F)cc1Cl)N1CCN(S(=O)(=O)c2ccc(Cl)cc2)CC1,–,–,90,–,–,–
CCCc1cc(=O)oc2cc(OCC(=O)NCc3cccs3)ccc12,–,–,71,–,–,–
CC(C)c1onc(C(=O)NC2CCCCC2)c1[N+](=O)[O-],–,–,–,–,–,–
COc1cc(NC(=O)[C@@H](NC(=O)N2CCn3c2nc2ccccc23)C(C)C)cc(OC)c1,·,–,·,–,·,–
C/C(=N\NC(=O)C1CCCN(S(=O)(=O)c2ccccc2)C1)c1ccncc1 (stereo unspecified),–,–,–,–,–,–
N#Cc1ccccc1Cn1c(=O)n(C2CCCC2)c(=O)c2ccccc21,–,–,–,–,–,–
CN1CCN(CCCN2c3ccccc3Sc3ccc(S(=O)(=O)N(C)C)cc32)CC1,·,–,·,·,·,–
SMILES,CHOP inh,UPR CHOP act,Lmaj promast,T cruzi inh,Dynein cargo inh,UPR XBP1 act
CC(C)NC(=O)c1ccc(COc2ccc(C(C)(C)C)cc2)o1,·,–,·,–,·,–
CC(C)c1cccc(OCCN2CCCC2)c1,·,–,·,–,·,–
CCN(CC)CCNC(=S)Nc1ccc2nc(N3CCN(C)CC3)cc(C)c2c1,·,–,·,–,·,–
Cc1noc(C)c1COc1ccccc1C(=O)NCc1ccco1,·,–,·,·,·,–
CC(C)CCNC(=O)C(CC(C)C)N(Cc1ccc2c(c1)OCO2)C(=O)c1snc(C(N)=O)c1N (stereo unspecified),–,–,92,–,–,–
O=C(c1cc(=O)[nH]c2ccccc12)N1CCN(c2ccccc2)CC1,–,–,·,–,–,–
Cc1cc(Cl)c(OCCCn2ccnc2)c(Br)c1,–,–,–,–,–,–
COCCCN1C(=O)c2ccc(C(=O)NCCc3ccccc3)cc2C1=O,·,–,·,–,·,–
C/C(=N/NC(=O)c1ccccn1)c1ccncc1,·,–,·,–,·,–
Cn1c(=O)c(C(=O)COC(=O)c2cc(-c3ccccc3)nc3ccccc23)c(N)n(Cc2ccccc2)c1=O,–,–,100.1,?,–,–
Cc1c(C(=O)Nc2ccc(-c3nnc4n3CCCCC4)cc2)oc2ccc(Br)cc12,–,–,–,61,–,–
Cc1ccccc1NC(=S)NCC1CCN(C(C)c2ccccc2)C1 (stereo unspecified),–,–,76.3,57.8,–,–
COc1cc(Br)c(/C=C/c2ccc3cccc(O)c3n2)cc1OC,·,–,·,57,·,–
Cc1ccc(NC(=S)N2CCN(S(=O)(=O)c3ccc(F)cc3)CC2)cc1,·,–,·,–,·,–
Cc1ccc(N/N=C(\C#N)C(=N)N2CCOCC2)cc1,–,–,87,–,–,–
O=C(NCC1CCCO1)c1cn(Cc2ccccc2Cl)nc1-c1ccccc1 (stereo unspecified),·,–,·,·,·,–
COc1ccc(C(=O)C2CCCN(Cc3c(O)cccc3OC)C2)cc1OC (stereo unspecified),·,–,·,–,·,–
O=C(CN1CCN(Cc2ccc3c(c2)OCO3)CC1)N1CCc2[nH]c3ccc(F)cc3c2C1,–,–,99,–,–,–
O=C(N/N=C/c1ccc(N2CCOCC2)cc1)c1ccncc1,·,–,·,·,·,–
COC(=O)Nc1ccc(S(=O)(=O)N2c3ccccc3CCC2C)cc1 (stereo unspecified),·,–,100,–,–,–
CCN(CC)CCn1c(NC(=O)c2ccc(C(F)(F)F)cc2)nc2ccccc21,–,–,–,62.0,–,–
COC(=O)Cc1[nH]n(-c2nc3ccccc3s2)c(=O)c1C(C)=Nc1ccc(Cl)cc1,83,–,·,–,–,–
CC(=O)Nc1ccc(OS(=O)(=O)c2ccc(Cl)cc2)cc1,·,–,·,–,·,–
O=C(COc1ccccc1)NC(=S)Nc1ccc2c(c1)Cc1ccccc1-2,–,–,–,61.0,–,–
CCCC(c1nnnn1CC(=O)OCC)N(Cc1cc2ccc(C)cc2[nH]c1=O)C1CCCC1 (stereo unspecified),–,–,–,–,–,–
Cc1cc(OCC(O)CN2CCN(CCO)CC2)ccc1C(C)C (stereo unspecified),–,–,89,–,–,–
CC1CCCCN1S(=O)(=O)c1ccc(S(=O)(=O)N2CCN(C)CC2)cc1 (stereo unspecified),·,–,·,–,·,–
CN(CC(O)COc1c(F)cc(Br)cc1F)C1CCCCC1 (stereo unspecified),–,–,84,–,–,–
